This is a sample that favours compounds with a hit; in the whole collection about 2.5% have one here.
NR2E3 ag-1 = activates human photoreceptor nuclear receptor NR2E3; AID 2300; GST-NR2E3/biotin-RetCOR TR-FRET, 1536-well; inhibition of corepressor binding, % at 4.78 µM; hit rate 0.12% among 320,000;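 active = percent inhibition above the cutoff of mean plus 3 SD of all tested compounds, set per screening campaign, cut at about 20% in these data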
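Material: NR2E3–RetCOR corepressor complex | Quantity: 1.35 nM GST-tagged NR2E3 final | Schedule: 5 h at 4 °C | Replication: Singlicate compound wells | Reagent: RetCOR corepressor, biotinylated, 7 nM | Controls: Biotin wells as high control, 0.6% DMSO wells as low control | Signal: TR-FRET, Eu(K)-anti-GST donor, streptavidin-D2 acceptor, ex 340, em 617/671 nm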
NadD block = NadD (S. aureus) enzyme inhibition; purified NadD enzyme, colorimetric absorbance read-out; inhibition, % at 20 µM; hit rate 0.78% among 360,000; in the data active = inhibition above about 26%
bovine MsrA act = bovine methionine sulfoxide reductase A activation; purified bovine MsrA, absorbance read-out; activation, % at 10.6 µM; hit rate 0.3% among 360,000; in the data active = activation above about 7.5%
MsrA inhibitor = inhibits bovine methionine sulfoxide reductase A. purified bovine MsrA, absorbance read-out. inhibition, % at 15.5 µM. hit rate 0.75% among 360,000. AID 651718
GalR3 antagonist = antagonists of human GalR3. inhibition, % at 3 µM. HEK293 GalR3-CNG cAMP membrane potential fluorescence; galR3 body fused to GalR1 C-terminus. hit rate 0.44% among 360,000. AID 651719. O60755;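 active = inhibition above the screen-wide average plus 3 SD, cut at about 13% in these data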;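 also: forskolin and galanin both at EC90 stimulate the cells; cAMP rise reported by CNG channel membrane potential dye signal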
Target sequence (O60755 1-299 limits assumed): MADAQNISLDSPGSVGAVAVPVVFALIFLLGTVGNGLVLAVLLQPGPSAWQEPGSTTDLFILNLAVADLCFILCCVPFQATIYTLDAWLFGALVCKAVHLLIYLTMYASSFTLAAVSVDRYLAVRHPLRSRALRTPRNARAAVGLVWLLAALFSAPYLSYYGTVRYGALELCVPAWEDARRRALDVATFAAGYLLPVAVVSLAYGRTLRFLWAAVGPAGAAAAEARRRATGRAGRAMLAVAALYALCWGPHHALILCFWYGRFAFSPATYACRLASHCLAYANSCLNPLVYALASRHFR
NR2E3 ag-2 = agonists of human NR2E3 nuclear receptor | Q9Y5X4 | CHO-S Gal4-NCOR/VP16-NR2E3 two-hybrid, luciferase | inhibition of corepressor binding, % at 3.98 µM | hit rate 0.35% among 360,000 | AID 602229;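 active = inhibition above the mean of all tested compounds plus 3 SD, cut at about 70% in these data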;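 also: higher means lower luciferase signal from less NR2E3 corepressor binding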
MsrA inh confirm = bovine MsrA inhibition, confirmed; shares compounds with MsrA inhibitor; purified bovine MsrA, absorbance read-out; inhibition, % at 15.5 µM; hit rate 41% among 2,300;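 also: coupled to thioredoxin reductase with NADPH and selenocystamine and DMSO as substrate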
Numbers stand for hits; . = inactive; / = no result shown. Rule as the data show it, unless noted: active = inhibition above about 4.5%; inactive = the rest.

SMILES	NR2E3 ag-1	NadD block	bovine MsrA act	MsrA inhibitor	GalR3 antagonist	NR2E3 ag-2	MsrA inh confirm
C[C@H]1c2cccc(O)c2C(O)=C2C(=O)C3(O)C(O)=C(C(N)=O)C(=O)[C@@H](N(C)C)[C@@H]3[C@@H](O)[C@@H]21 (stereo not given in full)	.	.	.	4.9	/	.	.
CN(C)c1ccc(C=NNC(=S)Nc2ccc(F)cc2)cc1	/	.	.	.	.	.	/
CCOc1ncccc1C(=O)Nc1ccc2c(c1)OCO2	.	.	.	5.0	.	.	.
Cc1ccccc1C(=O)N1CCN(c2ccc(NC(=O)c3cccc(OC(C)C)c3)cc2)CC1	.	.	.	.	.	.	/
O=[N+]([O-])c1cc(/C=N/n2cnnc2)ccc1N1CCCC1	.	.	.	7.7	.	.	5.1
CN(C)c1ccc(/C=N/Nc2cccc(C(=O)O)c2)cc1	.	.	.	5.1	.	.	.
CCOC(=O)c1c(C)[nH]sc1=S	/	.	.	4.9	.	.	.
O=C(Nc1ccc(C(=O)O)cc1)/C(=C\c1ccco1)NC(=O)c1ccc(Br)cc1	/	.	.	5.1	.	.	.
Cn1c(/C=N/NC(=O)c2ccccc2Br)nc2ccccc21	.	.	.	5.3	.	.	.
O=[N+]([O-])c1ccc(Oc2cccc3cccnc23)c([N+](=O)[O-])c1	.	.	.	7.3	.	.	.
CCn1c2ccccc2c2cc(NC(=O)c3cc(OC)c(OC)c(OC)c3)ccc21	.	.	.	.	.	.	/
COc1ccc(/C=C(/NC(=O)c2ccco2)C(=O)Nc2ccc(C(=O)O)cc2)cc1	.	.	.	6.2	.	.	.
COc1ccc(S(=O)(=O)N(CCc2ccccc2)CC(=O)N/N=C/c2ccc3c(c2)OCO3)cc1	.	.	.	.	.	.	/
CC1CCCCN1C(=O)c1cc2nc(-c3ccccc3)cc(-c3ccccc3)n2n1 (stereo not given)	.	.	.	.	.	.	/
N/C(=N\OC(=O)c1ccc(Cl)c(Cl)c1)c1cccnc1	.	.	.	.	.	.	/
CCCN(CCC)C1=CC(=[N+]2CCCC2)CC(C)(C)C1	.	.	.	5.1	24	.	.
CCOc1cc(/C=C/c2nc3ccccc3c(=O)[nH]2)ccc1O	.	.	.	.	.	.	/
N#Cc1c(/N=C/c2ccc(-c3ccc(C(=O)O)c(Cl)c3)o2)sc2c1CCCC2	.	.	.	7.0	.	.	.
O=C(/C=C/c1cccs1)Nc1ccncc1	.	.	.	5.9	.	.	5.3
CSc1ccc(/C=C(\C(=O)O)c2ccc(S(=O)(=O)N3CCCCC3)s2)cc1	.	.	.	5.9	.	.	.
Cc1ccc(/C(CSc2nccn2-c2ncc(C(F)(F)F)cc2Cl)=N\O)cc1	.	.	.	8.6	.	.	.
C(=N\n1cnnc1)/c1cn(-c2cccs2)nc1-c1ccccc1	.	.	.	4.8	.	.	.
O=C(NCCN1CCN(c2ccccc2)CC1)c1cccc(Cl)c1	.	.	.	.	.	.	/
Cn1c(=O)oc2cc(S(=O)(=O)Nc3ccc(Cl)cc3F)ccc21	.	.	.	.	.	.	/
O=C(NC1CC1)c1ccc2snnc2c1	.	.	.	.	.	.	/
SMILES	NR2E3 ag-1	NadD block	bovine MsrA act	MsrA inhibitor	GalR3 antagonist	NR2E3 ag-2	MsrA inh confirm
Cc1ccc(S(=O)(=O)c2cc3c(=O)n4cccc(C)c4nc3n(C3CCCCC3)c2=N)cc1	.	.	.	/	/	.	/
Cc1ccc2nc(Cl)cc(=O)n2c1	/	.	.	.	.	.	/
Cc1ccc2nc(-c3ccc(NC(=O)CN4C(=O)NC(C)(c5ccc(OC(F)F)cc5)C4=O)cc3)sc2c1 (stereo not given)	.	.	.	4.7	.	.	.
Cc1onc(-c2ccccc2Cl)c1C(=O)Nc1nnc(-c2ccc(Cl)cc2Cl)s1	.	.	.	.	/	.	/
COc1cc2c(cc1OC)-c1cc(OCc3cccnc3)nc(=O)n1CC2	/	.	.	.	.	.	/
Cc1nn(CCC#N)c2nc(-c3ccccc3)cc(C(F)(F)F)c12	.	.	.	.	.	.	/
Cc1ccsc1/C=N/NC(=O)C(=O)NCC(C)C	.	.	.	5.6	.	.	.
Oc1[nH]c2ccccc2c1C=Nc1ccccc1	.	.	.	5.1	.	.	.
Fc1cccc(/C=N/Nc2nc3ccccc3[nH]2)c1	.	/	/	4.7	.	/	.
CC(=O)Nc1ccc(S(=O)(=O)Nc2cc(C)c(-n3nc4ccccc4n3)cc2O)cc1	.	.	.	.	.	.	/
COc1ccc(S(=O)(=O)NC(N)=NCCc2ccccc2)cc1	.	.	.	.	.	.	/
CCOc1ccc(/C=C/C2=NNC(=O)CC2)cc1	.	.	.	6.7	.	.	.
CNc1ncc(C(=O)c2ccc(Cl)cc2)s1	.	.	.	.	.	.	/
CCOC(=O)c1cnc2c(OC)cccc2c1N1CCN(c2ccccn2)CC1	.	.	.	.	.	.	/
CCc1cc(C(=O)Cc2nc3ccccc3[nH]2)c(O)cc1O	.	.	.	5.0	.	.	.
C/C(=N\Nc1ccccc1)c1cc2ccccc2oc1=O	.	.	.	.	.	.	/
CCc1ccc2oc(=O)cc(CN3CCN(c4ccc(F)cc4)CC3)c2c1	.	.	.	.	.	.	/
CN1/C(=C\C=Nc2cc(S(=O)(=O)N3CCOCC3)ccc2N2CCOCC2)C(C)(C)c2ccccc21	.	.	.	7.6	.	.	.
O=C(CCNC(=O)Cn1ccc2ccccc2c1=O)NCCN1CCN(c2ccccc2F)CC1	.	.	.	.	.	.	/
Oc1ccc(/C=N\Nc2nncc(-c3ccccc3)n2)cc1	.	.	.	5.8	.	.	.
O=C(Oc1ccc[nH]c1=O)c1cccc(Cl)c1	.	.	.	.	.	.	/
O=C(NCCCCNC(=O)c1ccc(Br)s1)c1ccc(Br)s1	.	.	.	.	.	.	/
Cc1nc2ccccc2c2oc(C(=O)NCc3ccccn3)cc12	.	.	.	.	.	.	/
CCC(C)Cn1cnc2c(Sc3c([N+](=O)[O-])ncn3C)nc(N)nc21 (stereo not given)	/	.	.	4.9	.	.	4.9
CC1(C)CC(=O)c2sc(NS(=O)(=O)c3ccc(F)cc3)nc2C1	.	.	.	5.3	.	.	.
SMILES	NR2E3 ag-1	NadD block	bovine MsrA act	MsrA inhibitor	GalR3 antagonist	NR2E3 ag-2	MsrA inh confirm
CC(C)CN(Cc1c(O)ccc2c3c(c(=O)oc12)CCC3)CC(C)C	.	.	.	.	.	.	/
CN(C)CC(C)(C)CN=Cc1c(O)[nH]c2ccccc12	.	.	.	6.0	.	.	.
CCOC(=O)c1cc(C(=O)c2cc(Cl)ccc2O)coc1=N	.	.	.	.	.	.	/
CC(=O)NS(=O)(=O)c1ccc(N=NN2CCCCC2)cc1	.	.	.	.	.	.	/
NC(CSS(=O)(=O)O)=NCCC12CC3CC(CC(O)(C3)C1)C2	.	.	.	7.5	.	.	.
CNc1nc2c(c(=O)n(C)c(=O)n2C)n1CCCc1ccccc1	.	.	.	.	.	.	/
O=C(/C=C/c1ccccc1)NNC1=NS(=O)(=O)c2ccccc21	.	.	.	4.8	.	.	5.5

From PubChem BioAssay
